# This is one part of a sample in which hits are shown more often than they occur.
# Beta2AR agonist: agonists of human beta-2 adrenergic receptor inducing internalization | P07550 | Am2.2-beta2AR cells, FAP receptor internalization, flow cytometry | response, % (concentration not given with the values) | 0.43% of 340,000 active | AID 504454;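 active means response above a set limit, near 3 SD of response in nonfluorescent compounds, cut at about 42% in these data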
# Target sequence (P07550 whole entry, looked up): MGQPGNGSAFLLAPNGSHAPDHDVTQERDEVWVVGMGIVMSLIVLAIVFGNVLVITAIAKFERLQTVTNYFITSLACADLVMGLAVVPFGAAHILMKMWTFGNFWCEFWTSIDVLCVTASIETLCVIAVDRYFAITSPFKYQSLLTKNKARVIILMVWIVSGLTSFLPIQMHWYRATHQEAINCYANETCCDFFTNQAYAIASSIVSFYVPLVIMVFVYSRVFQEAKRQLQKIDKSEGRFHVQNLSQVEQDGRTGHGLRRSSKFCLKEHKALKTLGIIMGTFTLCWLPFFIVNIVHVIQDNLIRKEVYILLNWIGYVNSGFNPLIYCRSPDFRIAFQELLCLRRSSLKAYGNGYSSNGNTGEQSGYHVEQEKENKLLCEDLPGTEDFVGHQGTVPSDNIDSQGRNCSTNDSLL
# p-CIP stab down: p/CIP protein destabilization | Q05BA5 | F442A p/CIP-EGFP cells, EGFP fluorescence, 16 h | decrease of EGFP signal, % at 10 µM | 0.01% of 290,000 active | AID 1984;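 active means EGFP signal decrease of at least 30% at 10 µM or well 3 SD below plate mean, unless failing retest; inactive means the rest, including hits failing retest or dose response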
# Dynein cargo inh: blocks dynein driven cargo transport along microtubules; 3617.4 mouse cells, GR-EGFP nuclear translocation imaging; test concentration mostly 20 µM; stimulated with dexamethasone, 1 µM; hits give low values; z-score, hits read low; 0.47% of 220,000 active;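 active means plate z-score of nuclear minus cytoplasmic receptor signal below a set negative limit, without overly bright fluorescence or cell loss, cut at about -3.5 in these data, passing the limit was not always enough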;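 further: z-score of nuclear minus cytoplasmic ring GR-EGFP intensity difference per well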
#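 Buffer or medium: tet-free, stripped-serum medium; Also added: dexamethasone, 1.0 µM final; Technique: high-content fluorescence imaging after fixation; Times: 48 h induction, 1 h compound, 30 min dex at 37 °C; Read-out: per-cell GR-EGFP intensity, nucleus versus surrounding cytoplasmic ring, well-averaged.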
# XBP1 UPR activ: activators of adaptive arm of unfolded protein response (XBP1); CHO-XBP1 luciferase reporter, IRE1-XBP1 UPR activation, luminescence; percent of tunicamycin response, DMSO as zero; activation, % at 20 µM; 0.33% of 330,000 active; AID 463104;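 active means versus positive control, 20 µM dose yields 30% or more activation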
#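 Material: CHO cell line with stable XBP1 luciferase reporter; schedule: 16-18 h cell attachment at 37 °C, then 6 h compound exposure; signal: glow luminescence from Steady-Glo reagent; medium: serum-containing F12 medium, 10% FBS; benchmarks: tunicamycin 10 µg/mL and vehicle-only wells; read-out: percent activation relative to tunicamycin reference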
# UPR CHOP act: apoptotic UPR (CHOP) activation; CHO-CHOP luciferase reporter, luminescence; percent of tunicamycin response over DMSO baseline; activation, % at 10 µM; 0.34% of 330,000 active; AID 449763;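 active means at 10 µM dose, activation of 40% or more, normalized to positive control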
#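 System: CHO CHOP reporter cells. Amount: 500 cells per well. Buffer or medium: F12 medium, 10% FBS. Compound dosing: one dose, 10 µM in 0.5% DMSO. Incubation: 6 h compound exposure at 37 °C after overnight seeding. Technique: Steady-Glo luciferase luminescence. Benchmarks: tunicamycin and DMSO controls.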
# CHOP inhibitor: blocks CHOP induction under ER stress. CHO-K1 CHOP-promoter luciferase, tunicamycin-induced, 15-18 h. inhibition, % at 10 µM. 3.8% of 220,000 active. AID 2732;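 active means compounds that reduced the stress-induced luciferase reporter signal by more than about 70% of percent inhibition, limit read from the data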
# Hits are given with their value; i = inactive; nt = not tested or not shown; ! = not confirmed by another sample.
SMILES,Beta2AR agonist,p-CIP stab down,Dynein cargo inh,XBP1 UPR activ,UPR CHOP act,CHOP inhibitor
O=C(O)COc1ccccc1C(Nc1cccnc1)c1cc(Cl)c2cccnc2c1O (stereo unspecified),i,i,i,i,i,i
Cc1nn(Cc2ccc(Cl)c(Cl)c2)c(C)c1NC(=O)c1cc(-c2ccco2)on1,i,i,i,i,i,87
CCC(=O)Nc1cccc(-c2nc3ccccc3o2)c1,i,i,i,i,i,i
Cc1ccc(N=Nc2ccc(O)c3ncccc23)cc1,i,i,i,nt,nt,i
O=C1CC(N2CCC(c3nc4ccccc4o3)CC2)C(=O)N1c1ccc(Cl)c(C(F)(F)F)c1 (stereo unspecified),i,i,i,i,i,86.3
Cc1c2cc(O)c(=O)cc-2oc2cc(O)c(O)cc12,i,i,-5.3!,i,i,i
COc1ccc(NS(=O)(=O)c2cccc(C(=O)NCCCN3CCOCC3)c2)cc1,i,nt,nt,i,i,nt
O=C(NC1CCCCC1)c1cc(S(=O)(=O)N2CCCC2)ccc1Cl,i,i,nt,i,i,nt
CC(C)OC(=O)c1cc2c(ccn2C)n1CC(=O)N1CCC(Cc2ccccc2)CC1,i,i,i,i,i,70
CC(C)=C1C2CCC1C(C(=O)NCc1ccccc1)C2C(=O)O (stereo unspecified),i,i,i,i,i,82
Cc1cc(C(=O)O)ccc1-c1ccc(/C=C2\NC(=O)N(Cc3ccccc3Cl)C2=O)o1,i,i,i,i,i,73
CCOC(=O)/C=C(\C)Sc1cc(O)c2ccccc2c1O,45.9,i,i,nt,nt,i
CN(C)CCCNS(=O)(=O)c1ccc(N2CCC(c3ccc(Cl)cc3)=N2)cc1,nt,i,i,75,i,nt
O=C(COc1nc2ccccc2nc1N1CCOCC1)Nc1cccc(S(=O)(=O)N2CCCCC2)c1,i,i,i,i,i,i
CC(C)(C)c1nc(NC(=O)Nc2ccccc2)sc1Br,i,i,i,i,i,105
O=C(/C=C/c1c[nH]c2ccccc12)c1cccc2ccccc12,i,i,i,i,i,87
C=C1/C=C(\C)[C@](C)(O)C[C@H](O)CC(=O)[C@H](O)[C@@H](O)[C@H](C)C[C@H](C)OC(=O)/C(C)=C/CC/C=C/[C@@H]2O[C@H]2C[C@H](C)C1,nt,nt,nt,i,i,nt
Cn1nnnc1SCC(=O)Nc1ccc(Oc2ccccc2)cc1,i,i,i,i,i,75
C=CCNc1cc(F)ccc1S(=O)(=O)NCC=C,i,nt,nt,i,i,nt
CC(C)(C)c1ccc(-c2noc(CCC(=O)NCc3ccco3)n2)cc1,i,i,i,i,i,85
COC(=O)c1sccc1NC(=O)c1ccc(C(C)C)cc1,i,i,nt,i,i,nt
O=C(Cn1c(COc2ccccc2)nc2ccccc21)Nc1cccc(Cl)c1,i,i,i,i,i,78
CSc1nc(C)c2c(c1C#N)CCCC2,i,i,i,i,i,92
CSc1ccccc1NC(=O)CN(Cc1ccc(Cl)cc1)S(C)(=O)=O,i,i,i,i,i,77
COc1cccc(C(=O)c2c(-c3ccccc3)ncc3cc(OC)c(OC)cc23)c1,i,nt,nt,i,i,nt
SMILES,Beta2AR agonist,p-CIP stab down,Dynein cargo inh,XBP1 UPR activ,UPR CHOP act,CHOP inhibitor
COc1ccc(OCC(O)CNc2ccc(Br)cc2)cc1 (stereo unspecified),i,i,i,i,i,86
COc1ccc(C(=O)NC(=S)Nc2ccc([N+](=O)[O-])cc2C)cc1OC,i,i,i,i,i,79
O=S(=O)(Nc1nc2ccccc2nc1Nc1cccc(S(=O)(=O)N2CCCCC2)c1)c1ccccc1,i,i,i,i,i,75
CC(C)(C#CCN1CCCCC1)OCCOC(c1ccccc1)c1ccccc1,i,i,i,i,i,77
CCOC(=O)CCNC(=O)CCc1nnc(CCCc2ccccc2)o1,i,i,nt,i,i,nt
Cn1c(-n2c(-c3ccco3)nc3ccccc3c2=O)nc2ccccc21,i,i,i,i,i,i
CCOC(=O)Nc1ccc(Oc2ccccc2)cc1,i,i,i,i,i,73
Cc1nccn1-c1cc(C(C)(C)C)nc2c(-c3ccccc3)cnn12,i,i,i,i,i,79.5
N#C/C(=C/c1ccc(OC(=O)c2ccc(Br)s2)cc1)c1nc2ccccc2[nH]1,i,nt,nt,nt,nt,nt
Cc1ccc(C(=O)CN2CCN(c3ccccn3)CC2)c(C)c1,i,i,nt,i,i,nt
CC(NC(=O)Cn1ncc(Cl)c(Cl)c1=O)C12CC3CC(CC(C3)C1)C2 (stereo unspecified),112,i,i,nt,nt,109
Cc1cc(C(=O)CSc2nnnn2C)c(C)n1CCc1ccc(F)cc1,i,i,i,i,i,i
COc1ccc(CN2C[C@H](C)[C@@H](CC(=O)NCc3ccccc3)C2=O)cc1,i,i,nt,i,i,nt
Cc1oc(-c2cccc3ccccc23)nc1CN1CCN(c2ncnc3ccccc23)CC1,i,i,i,i,i,82
Cc1ccc(C)n1-n1cnc2sc(-c3ccccc3)cc2c1=O,i,i,i,i,i,78.5
COC(=O)c1cccc(S(=O)(=O)N(Cc2ccco2)Cc2cc3ccc(OC)cc3[nH]c2=O)c1,i,i,i,i,i,i
CCOC(=O)c1c(-c2cccs2)csc1NC(=O)CN1CC(C)OC(C)C1 (stereo unspecified),i,i,i,i,i,84.5
O=C(c1ccc(Br)o1)N1CCN(C23CC4CC(CC(C4)C2)C3)CC1,i,i,nt,i,i,nt
Cc1ccc(Oc2ncccc2N)c2c1CCC2,i,i,i,i,i,i
Cc1ccccc1Nc1nnc(SCc2nc3ccccc3c(=O)[nH]2)s1,nt,i,i,i,i,i
N#C/C(=C\c1cccc(NC(=O)c2ccccc2Cl)c1)C(=O)NCCc1ccccc1,43,i,i,i,i,i
Cc1ccc(C(=O)OCCc2c(C)[nH]n(-c3ccccc3)c2=O)cc1,i,i,i,i,i,i
CCCCNC(=O)NNC(=O)COc1cccc(C)c1C,i,i,i,i,i,i
Cc1ccc(Sc2cc(Cl)nc(N)n2)cc1,i,i,i,i,i,i
c1ccc2c(c1)CCN(c1nc(CN3CCOCC3)nc3sc4c(c13)CCCC4)C2,i,i,i,i,i,84.5
OCC1(Cc2cccc(C(F)(F)F)c2)CCN(Cc2cc3ccccc3o2)CC1,i,i,i,i,i,89.3
CCOC(=O)C1=CN(Cc2cccc(F)c2)S(=O)(=O)N(CC)C1c1ccc(Br)cc1F (stereo unspecified),i,nt,nt,i,i,nt
Cc1nc(SCC(=O)O)c(C#N)c2c1CCCC2,i,i,i,i,i,i
